Most compounds without a hit are left out; they make up all but 1.8% or so of the library.
pCIP destab: p/CIP-EGFP fusion destabilizers, primary screen, fluorescence, F442A cells. 290,000 compounds, 0.01% hits. 16 h. decrease of EGFP signal, % at 10 µM;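 active = EGFP signal decrease of at least 30% at 10 µM or well 3 SD below plate mean, unless failing retest; inactive = the rest, including hits failing retest or dose response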
TbMetRS inhib: T. brucei MetRS inhibitors, primary screen, biochemical, luminescence. purified T. brucei MetRS, ATP depletion, Kinase-Glo luminescence. inhibition, % at 11.9 µM. 360,000 compounds, 0.4% hits. AID 624268, 2012;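 active = inhibition above a per-plate cutoff of the control wells' mean inhibition plus 3 SD, cut at about 5.5% in these data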;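 note: 0% = DMSO wells median and 100% = median of wells with control inhibitor compound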
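Material: parasite MetRS enzyme / Replication: singlicate, one well per compound / Signal: luminescence of leftover ATP / Schedule: 2 h aminoacylation at 25 °C after 15 min preincubation / Medium: HEPES-MgCl2-KCl buffer plus DTT, spermine, BSA, pyrophosphatase / Doses: 11.9 µM single point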
A3A deaminase: APOBEC3A ssDNA deaminase inhibitors, primary screen, selectivity assay for APOBEC3G inhibitor project, biochemical, FAM/TAMRA oligo cleavage fluorescence; DNA dC->dU-editing enzyme APOBEC-3A (Homo sapiens), P31941; recombinant A3A, FAM/TAMRA ssDNA deamination fluorescence; inhibition, % at 20 µM; 330,000 compounds, 0.41% hits; AID 493011, 2011;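 active = at least 40% inhibition at 20 µM here, with at most 30% in a related deaminase screen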;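 note: plate controls were A3A with DMSO for no effect and wells lacking A3A enzyme for full effect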
PHOSPHO1 block: PubChem AID 1565. recombinant PHOSPHO1, absorbance phosphatase assay. 290,000 compounds, 1.1% hits. Phosphoethanolamine/phosphocholine phosphatase (Homo sapiens), Q8TCT1. inhibition, % at 13.3 µM; in the data active = inhibition above about 60%
APOBEC3G inh: APOBEC3G DNA deaminase inhibitors, primary screen, biochemical, fluorescence, single-stranded DNA substrate, uHTS | recombinant A3G, ssDNA deamination FAM/TAMRA fluorescence | inhibition, % at 20 µM | 330,000 compounds, 0.28% hits;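 active = inhibition of at least 40% at 20 µM, with no more than 30% in the related APOBEC3A deaminase screen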;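 note: plate controls were DMSO wells with A3G for no effect and wells lacking A3G enzyme for full effect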
Target sequence (Q9HC16 whole entry, looked up): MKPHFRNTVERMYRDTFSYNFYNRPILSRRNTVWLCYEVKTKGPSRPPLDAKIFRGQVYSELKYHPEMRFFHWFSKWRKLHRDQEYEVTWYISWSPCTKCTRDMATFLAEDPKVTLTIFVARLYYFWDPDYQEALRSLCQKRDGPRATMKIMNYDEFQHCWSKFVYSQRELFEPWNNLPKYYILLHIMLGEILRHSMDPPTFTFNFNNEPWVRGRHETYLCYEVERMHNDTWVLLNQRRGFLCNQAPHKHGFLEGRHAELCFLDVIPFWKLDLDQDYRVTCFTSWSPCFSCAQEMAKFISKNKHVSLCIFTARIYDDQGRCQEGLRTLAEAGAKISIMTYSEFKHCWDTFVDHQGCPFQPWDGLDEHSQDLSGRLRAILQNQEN
Starred values were filed as active, the others as inactive.

`COc1cccc(CC2CC(=O)N(c3ccc4c(C)cc(=O)oc4c3)C2=O)c1` (stereo not given) gave pCIP destab -1.3, TbMetRS inhib -0.2, A3A deaminase 1.0, PHOSPHO1 block 60.9* and APOBEC3G inh -12.5.
CCN1CCN(c2ccc(NC(=O)c3ccc(OC)c(S(=O)(=O)N4CCCC4)c3)cc2)CC1 was read as TbMetRS inhib -0.2, A3A deaminase 15.1 and APOBEC3G inh 7.0.
COc1cc(NC(=O)c2noc(C)c2[N+](=O)[O-])c(OC)cc1Cl was read as pCIP destab 3.1, TbMetRS inhib -0.4, A3A deaminase -3.3, PHOSPHO1 block 63.6* and APOBEC3G inh -3.1.
For Cc1cc(C(=O)CSc2nnnn2C)c(C)n1CCc1ccc(Cl)cc1 the results were pCIP destab 1.0, TbMetRS inhib -0.3, A3A deaminase -4.3, PHOSPHO1 block 81.6* and APOBEC3G inh -5.6.
COc1cc(CNn2c(C)n[nH]c2=S)cc(Cl)c1OCc1ccccc1 was read as pCIP destab -5.7, TbMetRS inhib 0.2, A3A deaminase -4.2, PHOSPHO1 block 83.7* and APOBEC3G inh -7.7.
`Cc1ccc(NC(=O)C/C(N)=N/O)cc1C` gave pCIP destab -14.1, TbMetRS inhib -0.2, A3A deaminase 12.1, PHOSPHO1 block 69.4* and APOBEC3G inh 5.1.
`COc1ccc(N2CCN(C(=O)c3cccnc3SCc3cccc(Br)c3)CC2)cc1` gave pCIP destab 4.0, TbMetRS inhib -0.6, A3A deaminase -0.5, PHOSPHO1 block -15.8 and APOBEC3G inh -6.8.
`Clc1ccc(-c2nc(C3CCCCC3)no2)cc1` gave pCIP destab 0.1, TbMetRS inhib 0.4, A3A deaminase -1.4, PHOSPHO1 block 41.7 and APOBEC3G inh -5.9.
CC1CC(C)CN(CCCNC(=O)c2ccc3c(c2)N(Cc2ccccc2)C(=O)c2ccccc2S3=O)C1 (stereo not given) was read as pCIP destab 10.1, TbMetRS inhib 0.2, A3A deaminase -2.5, PHOSPHO1 block 7.2 and APOBEC3G inh 0.1.
CCn1c(SCC(=O)Nc2ccc3c(c2)OCCO3)nnc1-c1ccco1 was read as pCIP destab 2.8, TbMetRS inhib -0.6, A3A deaminase -1.3, PHOSPHO1 block -1.2 and APOBEC3G inh -1.7.
For CN(C)c1ccc(/C=N/n2c(COc3ccccc3)n[nH]c2=S)cc1 the results were pCIP destab -4.5, TbMetRS inhib -1.7, A3A deaminase 7.1, PHOSPHO1 block 78.7* and APOBEC3G inh 4.3.
`O=C(NCCc1ccccc1)C1CCCN(c2nc3ccccc3s2)C1` (stereo not given) gave pCIP destab -9.2, TbMetRS inhib -0.1, A3A deaminase -3.6, PHOSPHO1 block 27.0 and APOBEC3G inh -9.9.
O=C(CSc1nnc([C@@H]2CCCN2)o1)c1ccc(Cl)cc1 was read as pCIP destab 1.6, TbMetRS inhib -0.1, A3A deaminase 0.7, PHOSPHO1 block 73.5* and APOBEC3G inh 2.6.
Screening CC(C)c1cc(C(F)(F)F)n2nc(C(=O)Nc3ccc(-n4cnnn4)cc3)cc2n1 returned pCIP destab -3.7, TbMetRS inhib -1.1, A3A deaminase 2.3, PHOSPHO1 block 10.0 and APOBEC3G inh 0.3.
`COc1ccc(Cl)cc1NC(=O)CN(C)CC(=O)Nc1c(C)n(C)n(-c2ccccc2)c1=O` gave TbMetRS inhib -0.4, A3A deaminase 2.9 and APOBEC3G inh -4.1.
For O=C(CN1C2=NCCCN2c2ccccc21)c1cccc(Br)c1 the results were pCIP destab -1.2, TbMetRS inhib 0.4, A3A deaminase -0.2, PHOSPHO1 block -13.9 and APOBEC3G inh -1.1.
`COc1ccc(-n2ncc3c2CC(C)(C)CC3NC(=O)CCn2cncn2)cc1` (stereo not given) gave pCIP destab -14.1, TbMetRS inhib -0.1, A3A deaminase 6.9, PHOSPHO1 block 89.8* and APOBEC3G inh -3.2.
Cc1cc(C(=O)CSc2nc3ccc(Cl)cc3[nH]2)c(C)n1C was read as pCIP destab -11.3, TbMetRS inhib 1.1, A3A deaminase 2.6, PHOSPHO1 block 86.5* and APOBEC3G inh 1.4.

Assay outcomes deposited in PubChem BioAssay by several laboratories.
